Publication PMC5604209 (Journal of Cancer, 2017)

Assays:
Abl enzyme [1] = target: T1, Abl enzyme (Homo sapiens, UniProt P00519); experiment: Time-dependent inhibition and reversibility; assay type: biochemical
MKN-45 = experiment: Cell proliferation assay; assay type: cell-based; conditions: Homo sapiens, MKN-45, 72 h, read-out: Cell growth inhibition IC50
Method in brief: (§1)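 Cells were grown in DMEM or RPMI-1640 with 10% FBS and penicillin/streptomycin at 37 °C, 5% CO2. PBMC were isolated on Ficoll-Paque, and Ba/F3 Bcr-Abl lines were stably transfected. Cells were seeded at low density. DMSO stocks were 3-fold diluted from 10 mM to 0.3 nM, then into serum-free medium before addition. After 72 h, CellTiter-Glo (adherent; RT 10 min) or CellTiter-Blue (suspension; 4 h) was read. IC50 is the mean of three independent duplicate experiments.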

Ba/F3-Bcr-abl^WT = experiment: Cell proliferation assay; assay type: cell-based, murine; conditions: Mus musculus, 72 h, read-out: Cell growth inhibition IC50
Method in brief: as §1

PDGFRβ = PDGFRβ (Homo sapiens, UniProt P09619); experiment: HTRF kinase enzyme assay; assay type: biochemical
Chain of PDGFRβ (P09619 33-1106): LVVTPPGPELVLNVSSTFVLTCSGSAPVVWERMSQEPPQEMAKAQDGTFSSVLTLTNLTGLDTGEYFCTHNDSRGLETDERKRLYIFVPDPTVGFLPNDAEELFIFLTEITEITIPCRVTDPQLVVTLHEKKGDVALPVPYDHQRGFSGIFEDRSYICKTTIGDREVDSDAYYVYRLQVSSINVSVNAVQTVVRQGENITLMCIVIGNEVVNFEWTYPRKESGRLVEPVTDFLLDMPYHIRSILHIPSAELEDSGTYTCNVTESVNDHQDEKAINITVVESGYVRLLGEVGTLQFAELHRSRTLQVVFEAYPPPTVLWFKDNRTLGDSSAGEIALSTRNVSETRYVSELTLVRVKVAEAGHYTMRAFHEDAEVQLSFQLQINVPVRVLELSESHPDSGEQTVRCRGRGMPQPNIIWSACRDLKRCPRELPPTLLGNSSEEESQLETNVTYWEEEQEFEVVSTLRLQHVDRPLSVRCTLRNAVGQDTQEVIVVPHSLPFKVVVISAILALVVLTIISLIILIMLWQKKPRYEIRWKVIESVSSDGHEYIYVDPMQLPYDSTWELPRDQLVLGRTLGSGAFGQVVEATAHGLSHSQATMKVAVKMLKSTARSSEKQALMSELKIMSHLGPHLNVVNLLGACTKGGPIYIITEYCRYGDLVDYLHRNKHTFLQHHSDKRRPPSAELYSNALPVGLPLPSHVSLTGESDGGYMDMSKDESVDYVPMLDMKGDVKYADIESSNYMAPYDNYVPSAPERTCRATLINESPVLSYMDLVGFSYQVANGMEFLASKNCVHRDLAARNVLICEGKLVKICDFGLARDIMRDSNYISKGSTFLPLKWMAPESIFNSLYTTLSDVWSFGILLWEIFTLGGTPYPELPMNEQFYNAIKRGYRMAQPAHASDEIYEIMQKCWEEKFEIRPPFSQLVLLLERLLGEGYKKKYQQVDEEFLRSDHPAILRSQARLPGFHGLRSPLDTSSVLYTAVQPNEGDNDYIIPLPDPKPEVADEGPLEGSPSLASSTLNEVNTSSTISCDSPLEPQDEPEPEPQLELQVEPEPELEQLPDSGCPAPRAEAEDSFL
Method in brief: (§2)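 Recombinant kinases were assayed by HTRF KinEASE-TK in 50 mM HEPES pH 7.0, 0.1 mM Na3VO4, 0.01% BSA, 5 mM MgCl2, 1 mM DTT. Compound was made as an 11-point 3-fold series from a 1 mM DMSO stock and mixed with kinase for 5 min. […] Anti-TK cryptate plus streptavidin-XL665 was added for 1 h at 23 °C before TR-FRET read-out. IC50 is the mean of three independent duplicate runs.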

[2] = target: phosphorylation of Bcr-Abl (Homo sapiens, UniProt P00519+P11274); experiment: Western blot, K562 and KU812 cells; assay type: cell-based; conditions: for phosphorylation of Bcr-Abl kinase: 1 hour
Method in brief: (§3)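 K562 or KU812 cells (1×10⁶ per well) were plated overnight at 37 °C, 5% CO2. They were treated 1 h with a concentration series, or with 100 nM for 0–24 h; 0.1% DMSO served as control. BCA-normalized lysates were run on 10% SDS-PAGE and transferred to PVDF. Blots were blocked in TBS-0.1% Tween-20 with 5% BSA, then probed with phospho-specific primaries (2 h RT or 4 °C overnight) and HRP anti-rabbit (1 h RT). Detection was by ECL.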

Abl (T315I) = Abl (T315I) (Homo sapiens, UniProt P00519, T315I); experiment: HTRF kinase enzyme assay; assay type: biochemical
[3] = tested on: phosphorylation of Bcr-Abl and ERK1/2; experiment: PK/PD in K562 xenograft model: Western blot of tumor samples; assay type: in vivo, nude mice; conditions: single oral dose 15 mg/kg, 2 hours
Method in brief: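 K562 xenografts in nude mice were given a single oral dose of test compound (5 or 15 mg/kg). Tumors were harvested 2 h later, and lysates were probed by Western blot with antibodies to phospho-Bcr-Abl and phospho-ERK1/2.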

Kasumi-1 = experiment: Cell proliferation assay; assay type: cell-based; conditions: Homo sapiens, Kasumi 1, 72 h, read-out: Cell growth inhibition IC50
Method in brief: as §1

K562 cells [4] = experiment: Apoptosis by Annexin V / 7-AAD flow cytometry; assay type: cell-based, human; conditions: 10 μM, 24 hours
Method in brief: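 K562 cells treated 24 h at 37 °C with test compound (0.1, 1.0 or 10 μM) or 0.1% DMSO. Cells were washed twice in PBS and resuspended in binding buffer with PE-Annexin V and 7-AAD for 15 min at RT in the dark. They were then diluted in binding buffer and read on a Guava flow cytometer. Early and late apoptotic fractions were scored.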

Ba/F3-Bcr-abl^T315I = experiment: Cell proliferation assay; assay type: cell-based, murine; conditions: Mus musculus, 72 h, read-out: Cell growth inhibition IC50
Method in brief: as §1

Abl (WT) = Abl (WT) (Homo sapiens, UniProt P00519); experiment: HTRF kinase enzyme assay; assay type: biochemical
Method in brief: as §2

c-Kit = c-Kit (Homo sapiens, UniProt P10721); experiment: HTRF kinase enzyme assay; assay type: biochemical
Chain of c-Kit (P10721 26-976): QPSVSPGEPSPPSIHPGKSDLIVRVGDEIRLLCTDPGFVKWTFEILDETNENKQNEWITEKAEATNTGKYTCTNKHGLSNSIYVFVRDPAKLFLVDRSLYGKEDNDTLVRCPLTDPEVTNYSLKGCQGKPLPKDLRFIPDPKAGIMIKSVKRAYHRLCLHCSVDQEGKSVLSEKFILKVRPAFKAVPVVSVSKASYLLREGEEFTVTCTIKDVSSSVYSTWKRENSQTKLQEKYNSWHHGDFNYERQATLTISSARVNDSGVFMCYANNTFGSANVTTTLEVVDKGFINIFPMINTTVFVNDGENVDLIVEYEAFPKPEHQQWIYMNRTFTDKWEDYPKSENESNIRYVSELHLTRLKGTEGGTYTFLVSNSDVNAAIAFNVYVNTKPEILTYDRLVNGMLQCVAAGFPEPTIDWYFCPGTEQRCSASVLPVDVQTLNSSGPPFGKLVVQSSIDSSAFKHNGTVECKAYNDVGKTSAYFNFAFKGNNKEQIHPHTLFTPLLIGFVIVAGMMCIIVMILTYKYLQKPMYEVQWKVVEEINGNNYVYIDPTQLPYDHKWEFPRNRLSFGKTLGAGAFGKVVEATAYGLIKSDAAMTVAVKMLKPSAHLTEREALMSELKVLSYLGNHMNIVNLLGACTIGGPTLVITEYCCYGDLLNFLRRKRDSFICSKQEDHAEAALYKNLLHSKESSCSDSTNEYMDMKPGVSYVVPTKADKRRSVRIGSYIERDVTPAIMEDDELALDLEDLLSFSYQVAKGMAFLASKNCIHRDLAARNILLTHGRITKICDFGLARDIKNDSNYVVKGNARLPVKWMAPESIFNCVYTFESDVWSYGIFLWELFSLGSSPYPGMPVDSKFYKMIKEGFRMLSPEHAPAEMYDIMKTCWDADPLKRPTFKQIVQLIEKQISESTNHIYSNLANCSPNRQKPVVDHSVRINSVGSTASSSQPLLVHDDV
Method in brief: as §2

EGFR = EGFR (Homo sapiens, UniProt P00533); experiment: Kinase enzyme assay; assay type: biochemical
Chain of EGFR (P00533 25-1210): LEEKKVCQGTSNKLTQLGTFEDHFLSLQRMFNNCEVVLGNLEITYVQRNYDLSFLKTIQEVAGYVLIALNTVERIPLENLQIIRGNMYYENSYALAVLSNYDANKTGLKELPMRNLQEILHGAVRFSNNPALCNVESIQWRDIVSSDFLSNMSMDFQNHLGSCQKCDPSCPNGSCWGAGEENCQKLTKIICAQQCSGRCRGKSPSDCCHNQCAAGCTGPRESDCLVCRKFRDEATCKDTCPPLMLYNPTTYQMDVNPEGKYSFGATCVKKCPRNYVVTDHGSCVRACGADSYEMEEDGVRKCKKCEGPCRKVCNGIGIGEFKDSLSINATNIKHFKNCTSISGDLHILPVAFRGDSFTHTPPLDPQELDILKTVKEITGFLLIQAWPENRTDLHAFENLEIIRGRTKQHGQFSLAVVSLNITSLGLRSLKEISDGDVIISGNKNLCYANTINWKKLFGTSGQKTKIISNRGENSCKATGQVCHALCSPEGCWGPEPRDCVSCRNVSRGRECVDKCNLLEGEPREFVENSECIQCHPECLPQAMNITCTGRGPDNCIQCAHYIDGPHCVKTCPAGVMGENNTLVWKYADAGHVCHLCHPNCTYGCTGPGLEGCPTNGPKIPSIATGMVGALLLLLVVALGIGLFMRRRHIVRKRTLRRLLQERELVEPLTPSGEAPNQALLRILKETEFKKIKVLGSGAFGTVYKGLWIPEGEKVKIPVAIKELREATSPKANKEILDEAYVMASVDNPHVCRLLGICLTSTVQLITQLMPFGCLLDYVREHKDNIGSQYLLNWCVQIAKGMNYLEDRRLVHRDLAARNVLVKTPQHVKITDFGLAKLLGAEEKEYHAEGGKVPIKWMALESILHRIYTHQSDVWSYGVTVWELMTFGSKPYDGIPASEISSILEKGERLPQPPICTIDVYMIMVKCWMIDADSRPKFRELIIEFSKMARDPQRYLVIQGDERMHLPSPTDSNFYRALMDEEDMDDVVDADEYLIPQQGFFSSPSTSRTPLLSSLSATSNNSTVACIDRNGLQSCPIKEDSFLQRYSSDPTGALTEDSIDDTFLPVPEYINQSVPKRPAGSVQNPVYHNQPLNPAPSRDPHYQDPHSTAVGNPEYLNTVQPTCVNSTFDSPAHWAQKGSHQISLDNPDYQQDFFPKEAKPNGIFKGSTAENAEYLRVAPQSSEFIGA

[5] = PK/PD in K562 xenograft model: compound concentration in tumor; assay type: in vivo, nude mice; conditions: nude, mouse, tumor tissue, po, 15 mg/kg
Method in brief: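 In nude mice bearing K562 xenografts, tumor tissue was collected 2 h after one oral dose (5 or 15 mg/kg) of test compound. Compound concentration in tumor samples was quantified by LC-MS/MS.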

SMMC-7721 = experiment: Cell proliferation assay; assay type: cell-based; conditions: Homo sapiens, SMMC-7721, 72 h, read-out: Cell growth inhibition IC50
Method in brief: as §1

K562 xenograft = experiment: K562 tumor xenograft in nude mice; assay type: in vivo; conditions: for tumor growth inhibition: p < 0.05
Method in brief: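 Female athymic nude mice (5–6 weeks) were implanted subcutaneously in the right flank with K562 cells in 100 µL serum-free medium. Once tumors reached about 150–300 mm³, mice were randomized (10 per group) to vehicle or test compound at 5, 15 or 45 mg/kg by daily oral gavage. Caliper volume (w²×l)/2 and body weight were recorded every 2–3 days. TGI was taken versus vehicle, with t-test.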

Human PBMC = experiment: Cell proliferation assay; assay type: cell-based; conditions: read-out: Cell growth inhibition IC50, human lymphocyte, 72 hours
Method in brief: as §1

Abl enzyme [6] = target: T1, Abl enzyme; experiment: Kinetic mechanism of inhibition versus ATP; assay type: biochemical
VEGFR2 = VEGFR2 (Homo sapiens, UniProt P35968); experiment: HTRF kinase enzyme assay; assay type: biochemical
Chain of VEGFR2 (P35968 20-1356): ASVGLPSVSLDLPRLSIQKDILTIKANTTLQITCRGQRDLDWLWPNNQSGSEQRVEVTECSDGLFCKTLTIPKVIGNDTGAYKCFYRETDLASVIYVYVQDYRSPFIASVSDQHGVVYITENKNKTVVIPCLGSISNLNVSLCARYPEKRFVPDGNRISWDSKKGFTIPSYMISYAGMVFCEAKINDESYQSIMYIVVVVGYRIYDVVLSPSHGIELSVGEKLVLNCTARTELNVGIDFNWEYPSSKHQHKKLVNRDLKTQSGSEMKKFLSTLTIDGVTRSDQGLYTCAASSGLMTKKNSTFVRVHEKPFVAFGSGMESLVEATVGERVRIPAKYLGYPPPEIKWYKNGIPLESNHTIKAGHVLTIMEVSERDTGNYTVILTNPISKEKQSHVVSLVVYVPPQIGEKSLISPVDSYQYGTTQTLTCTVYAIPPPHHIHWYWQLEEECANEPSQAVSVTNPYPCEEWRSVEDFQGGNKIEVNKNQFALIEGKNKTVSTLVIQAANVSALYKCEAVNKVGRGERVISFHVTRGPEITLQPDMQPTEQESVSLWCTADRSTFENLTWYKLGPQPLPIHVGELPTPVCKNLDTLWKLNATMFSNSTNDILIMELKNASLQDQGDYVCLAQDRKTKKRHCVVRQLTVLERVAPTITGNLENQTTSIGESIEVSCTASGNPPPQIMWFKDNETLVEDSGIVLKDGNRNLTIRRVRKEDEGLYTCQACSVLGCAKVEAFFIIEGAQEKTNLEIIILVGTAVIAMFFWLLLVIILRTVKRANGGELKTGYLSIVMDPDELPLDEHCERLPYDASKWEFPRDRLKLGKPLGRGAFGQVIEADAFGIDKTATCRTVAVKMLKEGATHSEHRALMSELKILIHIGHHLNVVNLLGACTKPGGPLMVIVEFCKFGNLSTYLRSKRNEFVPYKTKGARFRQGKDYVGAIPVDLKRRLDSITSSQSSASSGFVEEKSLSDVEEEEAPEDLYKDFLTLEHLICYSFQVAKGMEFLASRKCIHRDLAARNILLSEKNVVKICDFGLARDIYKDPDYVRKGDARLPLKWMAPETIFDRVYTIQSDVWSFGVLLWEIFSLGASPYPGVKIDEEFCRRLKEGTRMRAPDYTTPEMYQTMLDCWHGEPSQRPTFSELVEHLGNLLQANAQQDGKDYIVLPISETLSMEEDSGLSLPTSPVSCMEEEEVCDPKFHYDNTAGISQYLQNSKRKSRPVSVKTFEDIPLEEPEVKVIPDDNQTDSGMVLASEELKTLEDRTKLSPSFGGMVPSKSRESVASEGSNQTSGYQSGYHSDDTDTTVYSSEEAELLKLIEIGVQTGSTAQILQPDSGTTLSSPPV
Method in brief: as §2

K562 cells [7] = experiment: Cell cycle by propidium; assay type: cell-based, human; conditions: 1 nM, 24 hours
Method in brief: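 After 24 h exposure of K562 cells to test compound or DMSO, cells were washed in cold PBS and fixed overnight in ice-cold 70% ethanol. They were stained 1 h at 37 °C in PBS with 0.25 mg/mL RNase and 0.025 mg/mL propidium iodide. Cells were read on a Guava flow cytometer, and G1, S and G2/M fractions were quantified.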

phosphorylation of Crkl = experiment: Western blot, K562 and KU812 cells; assay type: cell-based, human; conditions: 100 nM, 1 hour
Method in brief: as §3

[8] = Pharmacokinetic studies in rats; assay type: in vivo; conditions: female, SD, rat, serum, po, 5 mg/kg
Method in brief: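 Female SD rats (5–6 weeks) received a single 5 mg/kg oral dose. Blood was sampled serially from 2 min to 24 h, and serum was separated by centrifugation and stored at −80 °C. Serum levels were measured by LC-MS/MS, and T1/2, Tmax, Cmax and AUC0-INF were derived.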

[9] = tested on: phosphorylated ERK1/2 and STAT5; experiment: Western blot, K562 and KU812 cells; assay type: cell-based, human
Method in brief: as §3

KU812 xenograft = experiment: KU812 tumor xenograft in nude mice; assay type: in vivo; conditions: 30 mg/kg QD; for treated mice with complete tumor regression: p < 0.01
PC-3 = experiment: Cell proliferation assay; assay type: cell-based; conditions: Homo sapiens, PC-3, 72 h, read-out: Cell growth inhibition IC50
Method in brief: as §1

HL-60 = experiment: Cell proliferation assay; assay type: cell-based; conditions: Homo sapiens, HL-60, 72 h, read-out: Cell growth inhibition IC50
Method in brief: as §1

[10] = tested on: liver CYP450 enzymes (all tested enzymes); experiment: Liver CYP450 enzyme inhibition; assay type: in vitro ADME
MV-4-11 = experiment: Cell proliferation assay; assay type: cell-based; conditions: read-out: Cell growth inhibition IC50; MV-4-11, acute myeloid leukemia, 72 hours
Method in brief: as §1

In the case of `Cc1ccc(NC(=O)c2ccc3c(c2)CC[C@@H]3N2CCN(C)CC2)cc1C#Cc1cnc2ccc(Cl)nn12` [CT-721, (S)-N-(3-((6-chloroimidazo[1,2-b]pyridazin-3-yl)ethynyl)-4-methylphenyl)-1-(4-methylpiperazin-1-yl)-2,3-dihydro-1H-indene-5-carboxamide], the koff (Abl enzyme [1]) is reported as 5.37e-05 s⁻¹, the IC50 (Abl enzyme [1]; IC50 for Abl kinase, Normal (no preincubation, 0 min)) is reported as 0.0121 µM and the “decrease of IC50 after preincubation” value (Abl enzyme [1]; from 12.1 nM to 1.3 nM, 120 min) is reported as 9 fold. It also gave an IC50 (MKN-45) of 1 to 10 µM, an IC50 (Ba/F3-Bcr-abl^WT) of 0.0016 ± 0.0003 µM and an IC50 (PDGFRβ) of 0.106 µM. For the same compound, the “phosphorylation of Bcr-Abl kinase” value ([2]; 10 nM) was “significantly suppressed”, the “phosphorylation of Bcr-Abl kinase” value ([2]; 100 nM) was “totally blocked” and the “duration of blockage of phosphorylation of Bcr-Abl and Crkl” value ([2]; time course, 100 nM) was “at least 24 hours”. For the same compound, the IC50 (Abl (T315I)) was 0.065 ± 0.0062 µM, the “Bcr-Abl and ERK phosphorylation in tumor” value [3] was “almost complete inhibition” and the IC50 (Kasumi-1) was 0.053 ± 0.006 µM. The late-phase apoptosis (K562 cells [4]) was “late-phase apoptosis was also observed”, the IC50 (Ba/F3-Bcr-abl^T315I) was 0.0185 ± 0.012 µM and the IC50 (Abl (WT)) was 0.0213 ± 0.0011 µM. For the same compound, the IC50 (c-Kit) was 0.0092 µM, the IC50 (EGFR) was 0.13 µM and the concentration at 2 h [5] was 0.254 µg/mL. The IC50 (SMMC-7721) was 1 to 10 µM, the tumor growth inhibition (K562 xenograft; K562 xenograft, 5 mg/kg PO QD) was 51.4% and the tumor growth inhibition (K562 xenograft; K562 xenograft, 15 mg/kg PO QD, 12 days) was 76%. The “mice completely cured, tumors disappeared completely” value (K562 xenograft; K562 xenograft, 45 mg/kg PO QD, 9 days, p < 0.01) was 90%, the “body weight of xenograft mice” value (K562 xenograft; K562 xenograft, 5, 15 and 45 mg/kg) was “without causing significant bodyweight loss” and the IC50 (Human PBMC) was 1 to 10 µM. For the same compound, the Ki (Abl enzyme [6]) was 0.0073 µM, the “Ki'” value (Abl enzyme [6]; enzyme-ATP complex) was 0.775 µM and the IC50 (VEGFR2) was 0.0489 µM. The cell cycle arrest (K562 cells [7]) was “pronounced G0/G1 phase arrest”, the “phosphorylation of Crkl” value (phosphorylation of Crkl) was “significantly inhibited” and the AUC(0-inf) [8] was 5.42 µg·h/mL. It also gave a Cmax [8] of 0.303 µg/mL, a Tmax [8] of 6.67 h and a half-life [8] of 8.83 h. For the same compound, the “levels of phosphorylated ERK1/2 and STAT5” value [9] was “dose-dependently repressed”, the tumor growth (KU812 xenograft; after 5 days) was “notably inhibited with partial regression observed” and the “treated mice with complete tumor regression” value (KU812 xenograft; after 8 days) was 50%. For the same compound, the “treated mice with complete tumor regression” value (KU812 xenograft; after 18 days) was 80%, the “body weight of xenograft mice” value (KU812 xenograft; compared to the vehicle group) was “no significant body weight loss” and the IC50 (PC-3) was 1 to 10 µM. The IC50 (HL-60) was 1 to 10 µM, the IC50 [10] was over 10 µM and the IC50 (MV-4-11) was 0.232 ± 0.055 µM.
